HUVEC tox IL1B: toxic to HUVEC cells under IL-1B stimulation. actives 0.41% (n = 94,000). AID 845. cell count reduction, % at 2 µM. HUVEC cell count loss, Hoechst imaging, IL-1B stimulated;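 active means cell count reduction more than 3 SD above the screen-wide mean, cut at about 70% in these data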;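 further: normalized per plate to untreated control cells as the no-loss baseline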
NFkB transloc pot: enhances IL-1B driven NFkB nuclear translocation; HUVEC IL-1B NFkB p65 nuclear translocation imaging; activation, % at 2 µM; actives 0.3% (n = 94,000); AID 819;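 active means activation above 40%, about the mean plus 3 SD, also judged a hit on visual image review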;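 further: percent activation is computed from the nuclear over cytoplasmic p65 intensity ratio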
FAK inh: inhibitors of human focal adhesion kinase. biochemical FAK kinase activity assay. inhibition, %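 (tested at 7 µM)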. actives 0.84% (n = 97,000). AID 727; in the data active means inhibition above about 19%;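 further: 0% = DMSO and 100% = reference compound high control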
Target sequence (Q05397 whole entry, looked up): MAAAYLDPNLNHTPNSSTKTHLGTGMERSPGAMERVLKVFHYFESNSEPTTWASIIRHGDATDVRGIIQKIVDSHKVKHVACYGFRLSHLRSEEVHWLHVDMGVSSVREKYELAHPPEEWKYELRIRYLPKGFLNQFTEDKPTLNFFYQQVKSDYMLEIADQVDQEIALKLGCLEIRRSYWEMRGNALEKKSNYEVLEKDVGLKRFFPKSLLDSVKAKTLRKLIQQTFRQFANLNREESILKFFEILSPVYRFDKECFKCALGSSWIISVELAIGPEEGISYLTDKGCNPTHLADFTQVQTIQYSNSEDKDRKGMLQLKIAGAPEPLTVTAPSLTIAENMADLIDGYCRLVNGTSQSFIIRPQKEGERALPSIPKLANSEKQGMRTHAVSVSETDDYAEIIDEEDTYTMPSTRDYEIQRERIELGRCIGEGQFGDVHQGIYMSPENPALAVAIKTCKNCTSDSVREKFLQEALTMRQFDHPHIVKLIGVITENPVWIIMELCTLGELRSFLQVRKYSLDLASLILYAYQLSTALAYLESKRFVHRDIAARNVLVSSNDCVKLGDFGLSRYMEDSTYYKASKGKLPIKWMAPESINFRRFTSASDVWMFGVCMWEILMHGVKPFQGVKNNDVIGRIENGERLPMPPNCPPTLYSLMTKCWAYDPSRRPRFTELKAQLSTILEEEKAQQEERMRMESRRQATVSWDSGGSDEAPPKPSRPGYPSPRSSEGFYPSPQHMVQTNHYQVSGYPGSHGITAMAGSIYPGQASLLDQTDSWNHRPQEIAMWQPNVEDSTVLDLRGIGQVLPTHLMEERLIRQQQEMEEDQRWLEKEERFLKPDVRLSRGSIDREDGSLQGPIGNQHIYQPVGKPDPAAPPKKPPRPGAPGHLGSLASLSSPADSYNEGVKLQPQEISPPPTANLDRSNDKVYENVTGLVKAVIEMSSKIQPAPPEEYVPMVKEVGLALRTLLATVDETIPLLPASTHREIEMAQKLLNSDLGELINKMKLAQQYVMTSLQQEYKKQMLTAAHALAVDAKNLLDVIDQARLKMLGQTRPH
Measles CPE: protection of cells from measles virus; actives 1.5% (n = 140,000); Measles virus-infected cells, CPE protection, absorbance; protection (pct of control), % at 4 µM; in the data active means protection mostly above about 24%, no sharp cut-off; inactive means mostly below about 26%
Rev-RRE block: disrupts HIV-1 Rev binding to RRE RNA; actives 0.79% (n = 97,000); inhibition, % at 8 µM; Rev peptide-RRE RNA binding, FRET; AID 704; P05866;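 active means inhibition above the screen-wide mean plus 3 SD, cut at about 35% in these data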;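 further: 0% = median DMSO wells and 100% = median Neomycin B control wells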
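Test system – labelled RRE RNA duplex and labelled Rev peptide · Signal – fluorescein-to-Cy5 FRET, 480 nm excitation · Evaluation – % inhibition of FRET ratio versus controls · Benchmarks – DMSO low control, neomycin B high control · Incubation – 5 min RNA-compound premix plus 15 min binding step, 25 °C · Medium – HEPES pH 7.5 salt buffer with EDTA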
IL1B NFkB inh: blocks IL-1B driven NFkB nuclear translocation in HUVEC cells. AID 796. HUVEC IL-1B NFkB p65 nuclear translocation imaging. inhibition, % at 2 µM. actives 0.43% (n = 94,000);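 active means inhibition above about 30% together with a positive call from visual inspection of the well image, limit read from the data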;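 further: nuclear over cytoplasmic p65 intensity ratio measured by imaging; 0% = IL-1B stimulated DMSO wells and 100% = unstimulated DMSO wells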
Numbers without * were called inactive; / = no result given; [ ] = dose if it differs, or a comment. Most compounds without a hit are left out; they make up all but 3.3% or so of the library.

SMILES	HUVEC tox IL1B	NFkB transloc pot	FAK inh	Measles CPE	Rev-RRE block	IL1B NFkB inh
O=C(NCCN1CCOCC1)c1cc(Cl)ccc1[N+](=O)[O-]	/	/	/	32*	/	/
O=C(CSC(=S)N1CCOCC1)N1N=CCC1c1ccccc1 (stereo not given)	-150	-9	2	35*	7	9
Clc1cccc(OCCn2cncn2)c1Cl	-46	45*	-1	13	4	-45
C=CCSc1nnc2c(n1)OC=Nc1ccccc1-2	91*	-30	0	8	2	30*
Cc1cc(NC(=O)CC(C)(C)C)nc2c1c(=O)oc1ccccc12	-11	-24	-2	7	12	24
Cc1ccc(Cn2ccc(NC(=O)c3nc4ncccn4n3)n2)cc1	-9	2	-6	39*	1	-2
COc1cc(-c2nnc(COC(=O)c3c4c(nc5ccccc35)CCCC4)o2)cc(OC)c1OC	2	5	1	10	-6	-5
CCOC(=O)N1CCN(C(=O)CN(Cc2ccc(Cl)cc2)S(=O)(=O)c2ccc(C)cc2)CC1	-1	4	1	24	5	-4
COc1cc(OC)cc(C(=O)N2CCC(N3CCCCCC3)CC2)c1	-2	28	0	7	3	-28
Cc1ccc(NC(=O)c2ccc(CSc3ccccn3)cc2)cc1	-4	3	-9	6	-6	-2
O=C(NNc1ccc([N+](=O)[O-])cc1)C1CC1c1ccccc1 (stereo not given)	/	/	/	23*	/	/
COc1ccc2nc(SCC(=O)O)nc(C)c2c1	/	/	-1	12	8	/
CCCCN(CC)C(=O)Cn1cnc2ccc(S(=O)(=O)N3CCC(C)CC3)cc2c1=O	/	/	/	9	/	/
CCOC(=O)N1CCC(NC(=O)C2CCN(c3ccc(N4CCOCC4)nn3)CC2)CC1	-26	14	-2	48*	0	-14
Cc1ccc(S(=O)(=O)N[C@@H](Cc2ccccc2)C(=O)CCl)cc1	/	/	/	17	/	/
N#CC1=C(N)SC(N)=C(C#N)C1c1ccc(C(F)(F)F)cc1	-6	1	-9	3	42*	-1
O=C(c1ccco1)N1CCN(CCCCOc2cccc3ccccc23)CC1	/	/	/	27*	/	/
COc1ccc(CN2CCCCC2C(=O)Nc2ccc(OC)c(OC)c2)cc1OC (stereo not given)	-25	3	-2	14	0	-4
Cc1ccnc(NS(=O)(=O)c2ccc(NC(=O)c3cc(-c4ccc(Br)cc4)nc4ccccc34)cc2)n1	/	/	/	27	/	/
Cc1cc(C2C(C#N)=C(N)OC3=C2C(=O)CCC3)c(C)s1 (stereo not given)	-38	-2	2	6	3	2
O=S(=O)(Nc1ccc2c(c1)OCCO2)c1ccc(F)cc1	22	-14	1	7	6	14
COc1ccnc(Oc2ccc(C)cc2)c1C#N	-1	-6	-7	67*	7	6
Cc1ccc(S(=O)(=O)NCc2ccco2)cc1C	/	/	/	43*	/	/
CCCCOC(=O)c1ccc(NC(=O)COC(=O)CSc2nc(C)cc(C)n2)cc1	/	/	/	17	/	/
COc1ccccc1C(=O)Nc1nnc(-c2ccc3c(c2)CCCC3)o1	-14	-53	-3	3	5	53*
SMILES	HUVEC tox IL1B	NFkB transloc pot	FAK inh	Measles CPE	Rev-RRE block	IL1B NFkB inh
COc1ccc(NCc2nnc(SCC(=O)c3ccc(OC)cc3)o2)cc1	1	-35	0	38*	-1	-2
COc1ccc(S(=O)(=O)N(C)CC(=O)N2CCN(Cc3ccccc3)CC2)cc1C	9	3	1	5	9	-3
CCCCC(=O)NC(=S)NNS(=O)(=O)c1ccccc1	/	/	/	42*	/	/
COCCn1c(C)cc(/C=C2/NC(=O)N(c3ccc(Cl)cc3)C2=O)c1C	/	/	/	6	/	/
CC(C)CCNC(=O)Cc1c(C(=O)O)[nH]c2ccc(Cl)cc12	-2	8	-5	46*	-1	-8
Cc1ccc2cc(C)c3nnc(SCC(=O)c4cccs4)n3c2c1C	/	/	/	7	/	/
O=C1c2ccccc2C(=O)N1Cc1ccco1	4	10	1	14	4	-10
O=C(O)c1cc(Cl)c(Cl)cc1C(=O)Nc1cccc2cccnc12	/	/	/	14	/	/
O=C(NCC1CCCO1)c1ccc(COc2ccc(F)cc2)o1 (stereo not given)	2	6	-4	32*	-2	-6
CCOC(=O)C1CCCN(C(=O)CN2C(=O)/C(=C/c3ccc(OC)cc3)Oc3ccccc32)C1 (stereo not given)	/	/	/	7	/	/
S=c1[nH]nc(-c2cccnc2)n1Cc1ccccc1	-7	14	0	50*	5	-14
c1ccc(-c2cc3c(ccc4nonc43)nn2)cc1	27	57*	9	12	1	-57
Cc1ccc(OCc2nnc(SCC(=O)O)n2N)cc1	-30	19	-4	40*	6	-19
CC1(C)CSC(=NCc2ccccc2)N1C(=O)c1cccc([N+](=O)[O-])c1	/	/	/	12	/	/
O=C(O)c1cc([N+](=O)[O-])ccc1N1CCCCC1	/	/	/	21*	/	/
CN(C)C(=O)CN(C)S(=O)(=O)c1ccc(Cl)cc1	-5	-91	2	4	9	91*
Cc1ccc(OCC(=O)NN=C2c3ccccc3-c3ccccc32)cc1	-57	-2	1	3	0	2
COc1ccc(OC)c(-c2nc3cc4ccccc4cc3nc2-c2ccccc2)c1	/	/	/	11	/	/
Cc1cc(C)n2nc3nc4c(cc3c2n1)CCCC4	6	1	17	8	76*	-1
CC1CCCN(CCCCOc2cccc(Br)c2)C1 (stereo not given)	/	/	/	4	/	/
O=C(Nc1ccc(Cl)c(Cl)c1)Nc1cc(C(=O)NC2CC2)ccc1Cl	/	/	/	7	/	/
CN(/C(=N\S(=O)(=O)c1ccccc1)C(F)(F)F)c1ccccc1	8	5	10	18	37*	-5
CCSc1nnc(CNc2ccc(F)cc2)n1CC1CCCO1 (stereo not given)	-5	-13	-3	46*	1	13
Cc1ccc(/C=N\NC(=O)c2cc(OCC(F)(F)F)ccc2OCC(F)(F)F)cc1	/	/	-11	6	7	/
c1ccc2c(c1)OCCOCCOCCOCCOc1ccccc1OCCOCCOCCO2	/	/	/	47*	/	/
Cc1ccc(-c2nc(NC(=O)c3nn(C)cc3[N+](=O)[O-])sc2C)cc1C	66	-45	1	4	7	45*
COc1ccc(/C=C/C(=O)NCCCc2ccccc2)cc1OC	/	/	/	4	/	/
NC(=O)C1CCN(C(=O)CSc2nc3ccccc3[nH]2)CC1	-2	-5	0	16	9	5
